Assay results as given in ChEMBL document CHEMBL1123180, “Improved glucose tolerance in rats treated with oxazolidinediones” (1986).
The source made the active and inactive calls. No cut-off for these calls is given here.

Test system: Rattus norvegicus
Assay: Ability to lower blood sugar level at the dose of 25 mg/kg in fasted rats, by using glucose tolerance test(GTT); NA=Inactive
Type: functional, organism-based
Set-up: dose 25 mg/kg
Details: not given
In short: (§1)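 Male albino rats, groups of five or six, fasted 18–24 h. Glucose 1 g/kg given ip; test drug (0.1 to 100 mg/kg) or water (controls) given orally. Tail-vein blood sampled over 0–3 h; glucose (mg/100 mL) measured by Autoanalyser ferricyanide method. Value is percent lowering of blood glucose vs controls at 0.5 h; a lowering of ≥9% is needed for P = 0.05.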

Compound | Blood sugar lowering
COc1ccc(C(N)=O)cc1C1OC(=O)NC1=O (configuration not stated) | inactive
COc1ccc(N)cc1C1OC(=O)NC1=O (configuration not stated) | inactive
O=C1NC(=O)C(c2ccccc2OCCn2ccnc2)O1 (configuration not stated) | inactive
COc1ccc(C(=O)O)cc1C1OC(=O)NC1=O (configuration not stated) | inactive
COc1cccc(C(F)(F)F)c1C1OC(=O)NC1=O (configuration not stated) | inactive
O=C(Nc1ccccc1C1OC(=O)NC1=O)NC1CCCCC1 (configuration not stated) | inactive
COc1ccc(CCn2ccnc2)cc1C1OC(=O)NC1=O (configuration not stated) | inactive
O=C1NC(=O)C(c2c(Cl)cccc2[N+](=O)[O-])O1 (configuration not stated) | inactive
O=C1NC(=O)C(c2c(F)cccc2C(F)(F)F)O1 (configuration not stated) | inactive
O=C1NC(=O)C(c2c(Cl)cccc2OCc2ccccc2)O1 (configuration not stated) | inactive
COc1ccc(-c2ccccc2)cc1C1OC(=O)NC1=O (configuration not stated) | inactive

Test system: Rattus norvegicus
Assay: Ability to lower blood sugar level at the dose of 100 mg/kg in fasted rats, by using glucose tolerance test(GTT)
Type: functional
Details: not given
In short: as §1

Compound | Blood sugar lowering [%]
Cc1ccc(C2OC(=O)NC2=O)cc1 (configuration not stated) | 10
O=C1NC(=O)C(c2ccc(F)cc2)O1 (configuration not stated) | 21
O=C1NC(=O)C(c2ccccc2OCc2ccccc2)O1 (configuration not stated) | 11
O=C1NC(=O)C(c2ccc(OCc3ccccc3)cc2)O1 (configuration not stated) | 20
COc1ncccc1C(=O)NCCc1ccc(C2OC(=O)NC2=O)cc1 (configuration not stated) | 26
COc1ccc(C2OC(=O)NC2=O)cc1 (configuration not stated) | 19
CCOc1ccc(C2OC(=O)NC2=O)cc1 (configuration not stated) | 18
O=C1NC(=O)C(c2cccc(Oc3ccccc3)c2)O1 (configuration not stated) | 12
O=C1NC(=O)C(c2ccc3c(c2)OCO3)O1 (configuration not stated) | 18
O=C1NC(=O)C(c2cccc(Cl)c2)O1 (configuration not stated) | 26

Test system: Rattus norvegicus
Assay: Compound was tested for the ability to lower blood sugar level at the dose of 25 mg/kg in fasted rats, by using glucose tolerance test(GTT)
Type: functional
Details: not given
In short: as §1

Compound | Blood sugar lowering [%]
COc1ccc([N+](=O)[O-])cc1C1OC(=O)NC1=O (configuration not stated) | 17

Test system: Rattus norvegicus
Assay: Compound was tested for the ability to lower blood sugar level at the dose of 50 mg/kg in fasted rats, by using glucose tolerance test(GTT)
Type: functional
Details: not given
In short: as §1

Compound | Blood sugar lowering [%]
O=C1NC(=O)C(c2ccc(Cl)cc2)O1 (configuration not stated) | 12
COc1cccc(C2OC(=O)NC2=O)c1OC (configuration not stated) | 12

Test system: Rattus norvegicus
Assay: Compound was tested for the ability to lower blood sugar level at the dose of 100 mg/kg in fasted rats, by using glucose tolerance test(GTT)
Type: functional
Details: not given
In short: as §1

Compound | Blood sugar lowering [%]
O=C1NC(=S)OC1c1ccccc1 (configuration not stated) | 17

Test system: Rattus norvegicus
Assay: Ability to lower blood sugar level at the dose of 100 mg/kg in fasted rats, by using glucose tolerance test(GTT); NA=Inactive
Type: functional, organism-based
Set-up: dose 100 mg/kg
Details: not given
In short: as §1

Compound | Blood sugar lowering
CN1C(=O)OC(c2ccccc2)C1=O (configuration not stated) | inactive
O=C1NC(=O)C(c2ccccc2)N1 (configuration not stated) | inactive
CNC(=O)Nc1ccccc1C1OC(=O)NC1=O (configuration not stated) | inactive
CCC1(c2ccccc2)OC(=O)NC1=O (configuration not stated) | inactive
Nc1ccc(C2OC(=O)NC2=O)cc1 (configuration not stated) | inactive

Test system: Rattus norvegicus
Assay: Ability to lower blood sugar level at the dose of 2.5 mg/kg in fasted rats, by using glucose tolerance test(GTT)
Type: functional
Details: not given
In short: as §1

Compound | Blood sugar lowering [%]
C=CCOc1cccc(Cl)c1C1OC(=O)NC1=O (configuration not stated) | 17
COc1ccc(F)cc1C1OC(=O)NC1=O (configuration not stated) | 15

Same assay, conditions: 2.5 mg/kg

Compound | Blood sugar lowering [%]
COc1ccc(Cl)cc1C1OC(=O)NC1=O (single isomer, unassigned; (+)) | 12
COc1ccc(Cl)cc1C1OC(=O)NC1=O (single isomer, unassigned; (-)) | 26

Test system: Rattus norvegicus
Assay: Ability to lower blood sugar level at the dose of 25 mg/kg in fasted rats, by using glucose tolerance test(GTT)
Type: functional
Details: not given
In short: as §1

Compound | Blood sugar lowering [%]
Cc1ccc(F)cc1C1OC(=O)NC1=O (configuration not stated) | 19
Cl.Nc1ccccc1C1OC(=O)NC1=O (configuration not stated) | 15
CSc1cccc(Cl)c1C1OC(=O)NC1=O (configuration not stated) | 21
CC(C)Oc1cccc(F)c1C1OC(=O)NC1=O (configuration not stated) | 15
COc1ccc(C2OC(=O)NC2=O)c(OC)c1 (configuration not stated) | 10
O=C1NC(=O)C(Cc2ccccc2)O1 (configuration not stated) | 9
O=C1NC(=O)C(c2c(F)cccc2F)O1 (configuration not stated) | 25
COc1ccc(C#N)cc1C1OC(=O)NC1=O (configuration not stated) | 19
O=C1NC(=O)C(c2ccccc2[N+](=O)[O-])O1 (configuration not stated) | 11
CSc1cccc(F)c1C1OC(=O)NC1=O (configuration not stated) | 18
CCSc1cccc(F)c1C1OC(=O)NC1=O (configuration not stated) | 17
O=C1NC(=O)C(c2c(Cl)cccc2Cl)O1 (configuration not stated) | 21
CCc1ccc(OC)c(C2OC(=O)NC2=O)c1 (configuration not stated) | 10
